Molecules are shown by their SMILES. Active and inactive are the calls of the source. The calls are words filed in the database; no cut-off is given here.

The values below come from ChEMBL document CHEMBL4627411, “Novel Piperidinyl-Azetidines as Potent and Selective CCR4 Antagonists Elicit Antitumor Response as a Single Agent and in Combination with Checkpoint Inhibitors” (J Med Chem, 2020).

The target in data set [1] is T1, C-C chemokine receptor type 4 (Homo sapiens, UniProt P51679).
T1 sequence (P51679 whole entry): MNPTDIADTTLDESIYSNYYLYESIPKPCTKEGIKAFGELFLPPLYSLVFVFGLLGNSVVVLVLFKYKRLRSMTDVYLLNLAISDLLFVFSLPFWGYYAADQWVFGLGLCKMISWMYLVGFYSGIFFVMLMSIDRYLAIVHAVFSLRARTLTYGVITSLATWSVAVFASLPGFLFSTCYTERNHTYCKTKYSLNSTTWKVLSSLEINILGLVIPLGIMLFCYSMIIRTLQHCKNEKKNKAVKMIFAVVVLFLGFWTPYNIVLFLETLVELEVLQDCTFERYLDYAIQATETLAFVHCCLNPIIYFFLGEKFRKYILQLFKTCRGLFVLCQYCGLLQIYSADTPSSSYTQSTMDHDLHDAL
Description: Antagonist activity at human CCR4 expressed in rat chem-5 cells assessed as inhibition of CCL22-induced calcium flux measured at 2.5 secs time interval for 45 secs by calcium 6 dye-based FLIPR assay. It is filed as functional, cell-based. The procedure, abridged: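 Primary calcium flux assay for CCR4 antagonism, run in the absence of serum.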
On the technique in general: Calcium assays in cells follow changes in intracellular calcium, usually with a dye or a luminescent sensor.

Data set [2] in a line: Metabolic stability in human hepatocytes assessed as parent compound remaining at 1 uM after 60 mins by LC-MS/MS analysis. As to conditions: read-out: Stability. In kind it is ADME, cell-based, Hepatocyte. The gist of the method:
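Hepatocytes (human or rat). Compound incubated for 60 min; value is % parent remaining.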

A short description of data set [3]: Clearance in rat at 0.5 mg/kg, iv. As to conditions: in vivo. In kind it is ADME, organism-based. The gist of the method:
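Rat in vivo PK. Single IV dose of 0.5 mg/kg; clearance in mL/min/kg.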

A short description of data set [4]: Oral bioavailability in rat at 2 mg/kg. In kind it is ADME, organism-based. As to conditions: in vivo. The procedure, abridged: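 Rat in vivo PK. Oral dose of 2 mg/kg; %F derived.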
The next data set addresses Cytochrome P450 2D6 (Homo sapiens, UniProt P10635). Kind of data set: Inhibition of CYP2D6 in human liver microsomes using bufuralol hydrochloride salt as substrate incubated for 20 mins in presence of NADPH by LC-MS/MS analysis. It is filed as ADME. Background: Liver microsomes are a subcellular fraction often used to study metabolism.
The next data set addresses Cytochrome P450 3A4 (Homo sapiens, UniProt P08684). Kind of data set: Inhibition of CYP3A4 in human liver microsomes using midazolam hydrochloride as substrate incubated for 20 mins in presence of NADPH by LC-MS/MS analysis. It is filed as ADME.
The target in the next data set is CYP3A4 (Homo sapiens, UniProt P08684). Description: Ratio of IC50 for time-dependent inhibition of CYP3A4 in human liver microsomes using midazolam hydrochloride as substrate in presence of NADPH to IC50 for time-dependent inhibition of CYP3A4 in human liver microsomes using midazolam hydrochloride as substrate absence of NADPH. As to conditions: probe midazolam hydrochloride, read-out: Ratio IC50.

In data set [5] the target is C-C chemokine receptor type 10 (Homo sapiens) (UniProt P46092). Kind of data set: Antagonist activity at human Gi/G0-coupled CCR10 receptor expressed in human U2OS cells assessed as inhibition of CCL27-induced beta arrestin2 recruitment at 500 nM preincubated for 30 mins followed by CCL27 stimulation and measured after 90 to 180 mins by pathhunter assay. In kind it is cell-based.

The target of data set [6] is C-C chemokine receptor type 2 (Homo sapiens) (UniProt P41597). Kind of data set: Antagonist activity at human Gi/G0-coupled […]-induced beta arrestin2 recruitment at 500 nM preincubated for 30 mins […] and measured after 90 to 180 mins by pathhunter assay.
Data set [7] deals with C-C chemokine receptor type 3 (Homo sapiens) (UniProt P51677). Description: Antagonist activity at human Gi/G0-coupled CCR3 receptor expressed in CHO-K1 cells assessed as inhibition of CCL13-induced beta arrestin2 recruitment at 500 nM preincubated for 30 mins followed by CCL13 stimulation and measured after 90 to 180 mins by pathhunter assay. In kind it is cell-based.
In data set [8] the target is C-C chemokine receptor type 9 (Homo sapiens) (UniProt P51686). Description: Antagonist activity at human Gi/G0-coupled CCR9 receptor expressed in CHOK1 cells assessed as inhibition of CCL25-induced beta arrestin2 recruitment at 500 nM preincubated for 30 mins followed by CCL25 stimulation and measured after 90 to 180 mins by pathhunter assay. As to conditions: CHO-K1. In kind it is cell-based. (In general: Activated receptors often draw arrestin, which recruitment assays turn into a signal.)

Data set [9] deals with CX3C chemokine receptor 1 (Homo sapiens) (UniProt P49238). Description: Antagonist activity at human Gi/G0-coupled CX3CR1 expressed in CHOK1 cells assessed as inhibition of CX3CL1-induced beta arrestin2 recruitment at 500 nM preincubated for 30 mins followed by CX3CL1 stimulation and measured after 90 to 180 mins by pathhunter assay. It is filed as cell-based. As to conditions: CHO-K1.

For data set [10], the target named is C-X-C chemokine receptor type 2 (Homo sapiens) (UniProt P25025). Description: Antagonist activity at human Gi/G0-coupled CXCR2 assessed as inhibition of CXCL8-induced beta arrestin2 recruitment at 500 nM preincubated for 30 mins followed by CXCL8 stimulation and measured after 90 to 180 mins by pathhunter assay.
The target in data set [11] is C-X-C chemokine receptor type 4 (Homo sapiens) (UniProt P61073). Description: Antagonist activity at human Gi/G0-coupled CXCR4 assessed as inhibition of CXCL12-induced beta arrestin2 recruitment at 500 nM preincubated for 30 mins followed by CXCL12 stimulation and measured after 90 to 180 mins by pathhunter assay.
In data set [12] the target is C-X-C chemokine receptor type 6 (Homo sapiens) (UniProt O00574). Description: Antagonist activity at human Gi/G0-coupled CXCR6 assessed as inhibition of CXCL16-induced beta arrestin2 recruitment at 500 nM preincubated for 30 mins followed by CXCL16 stimulation and measured after 90 to 180 mins by pathhunter assay.
The next data set concerns Panc02. Kind of data set: Antitumor activity against mouse Panc02 cells allografted in C57BL/6 mouse assessed as reduction in tumor growth at 50 mg/kg, po qd for 38 days. It is filed as functional, organism-based. The gist of the method:
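Pan02-OVA syngeneic tumor model. Compound given 50 mg/kg PO QD on a therapeutic schedule, alone or combined with anti-CTLA-4 antibody; tumor growth tracked. Groups compared by two-tailed t-test.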

C-X-C chemokine receptor type 6 (Homo sapiens), sequence (O00574 whole entry, looked up): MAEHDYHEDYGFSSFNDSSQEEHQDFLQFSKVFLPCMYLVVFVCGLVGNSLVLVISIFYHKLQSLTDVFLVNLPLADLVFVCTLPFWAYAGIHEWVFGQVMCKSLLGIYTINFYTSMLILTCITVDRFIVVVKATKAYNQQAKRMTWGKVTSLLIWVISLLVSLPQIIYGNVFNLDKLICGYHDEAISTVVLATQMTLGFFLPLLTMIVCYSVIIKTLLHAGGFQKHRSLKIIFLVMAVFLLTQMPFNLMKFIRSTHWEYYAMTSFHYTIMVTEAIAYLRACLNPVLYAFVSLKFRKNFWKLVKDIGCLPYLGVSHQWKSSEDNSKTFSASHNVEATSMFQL
C-C chemokine receptor type 9 (Homo sapiens), sequence (P51686 whole entry): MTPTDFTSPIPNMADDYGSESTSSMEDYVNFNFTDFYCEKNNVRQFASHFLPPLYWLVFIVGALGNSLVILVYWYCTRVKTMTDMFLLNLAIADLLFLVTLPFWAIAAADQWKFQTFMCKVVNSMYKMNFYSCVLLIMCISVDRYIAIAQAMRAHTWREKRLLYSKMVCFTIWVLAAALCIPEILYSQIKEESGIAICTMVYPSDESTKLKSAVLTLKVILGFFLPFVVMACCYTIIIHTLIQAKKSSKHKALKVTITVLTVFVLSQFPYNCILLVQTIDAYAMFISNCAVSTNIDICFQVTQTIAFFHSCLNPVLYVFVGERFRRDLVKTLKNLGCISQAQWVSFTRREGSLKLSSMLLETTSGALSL
Cytochrome P450 2D6, sequence (P10635 whole entry): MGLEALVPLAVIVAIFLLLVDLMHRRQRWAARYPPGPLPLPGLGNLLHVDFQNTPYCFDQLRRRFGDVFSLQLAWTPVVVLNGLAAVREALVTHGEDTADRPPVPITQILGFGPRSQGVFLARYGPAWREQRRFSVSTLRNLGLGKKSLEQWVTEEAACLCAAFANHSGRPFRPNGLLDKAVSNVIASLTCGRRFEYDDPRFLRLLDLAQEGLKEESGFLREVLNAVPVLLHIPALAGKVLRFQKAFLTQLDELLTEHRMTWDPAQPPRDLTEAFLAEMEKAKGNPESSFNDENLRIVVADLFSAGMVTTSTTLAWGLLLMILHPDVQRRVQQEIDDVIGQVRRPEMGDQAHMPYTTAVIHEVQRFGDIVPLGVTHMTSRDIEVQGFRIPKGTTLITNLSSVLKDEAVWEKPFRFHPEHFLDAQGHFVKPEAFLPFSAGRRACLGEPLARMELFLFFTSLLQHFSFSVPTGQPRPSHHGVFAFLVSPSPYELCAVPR
Cytochrome P450 3A4, sequence (P08684 whole entry): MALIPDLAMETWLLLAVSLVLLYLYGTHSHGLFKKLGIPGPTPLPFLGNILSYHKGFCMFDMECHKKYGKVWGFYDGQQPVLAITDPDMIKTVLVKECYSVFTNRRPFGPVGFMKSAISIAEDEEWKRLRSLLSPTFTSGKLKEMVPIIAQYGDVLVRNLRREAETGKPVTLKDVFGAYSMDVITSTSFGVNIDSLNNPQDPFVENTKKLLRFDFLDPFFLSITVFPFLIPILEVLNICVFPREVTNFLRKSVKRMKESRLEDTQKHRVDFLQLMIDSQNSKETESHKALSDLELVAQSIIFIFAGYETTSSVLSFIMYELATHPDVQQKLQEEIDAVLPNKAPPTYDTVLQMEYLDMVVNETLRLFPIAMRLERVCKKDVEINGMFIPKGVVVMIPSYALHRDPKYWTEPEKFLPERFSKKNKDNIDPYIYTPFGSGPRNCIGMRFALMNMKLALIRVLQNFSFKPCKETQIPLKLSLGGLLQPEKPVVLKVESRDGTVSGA
CYP3A4, sequence (P08684 whole entry): as above
C-C chemokine receptor type 2 (Homo sapiens), sequence (P41597 whole entry, looked up): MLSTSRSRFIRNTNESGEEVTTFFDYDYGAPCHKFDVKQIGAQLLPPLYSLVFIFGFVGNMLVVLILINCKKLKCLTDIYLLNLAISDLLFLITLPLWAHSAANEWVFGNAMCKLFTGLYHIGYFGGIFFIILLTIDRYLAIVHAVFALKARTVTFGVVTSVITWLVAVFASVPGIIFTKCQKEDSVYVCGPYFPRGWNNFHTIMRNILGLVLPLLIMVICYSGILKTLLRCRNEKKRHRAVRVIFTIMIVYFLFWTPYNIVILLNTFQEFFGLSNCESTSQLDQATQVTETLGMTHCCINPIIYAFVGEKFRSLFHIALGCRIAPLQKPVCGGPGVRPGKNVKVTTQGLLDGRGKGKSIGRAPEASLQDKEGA
C-X-C chemokine receptor type 4 (Homo sapiens), sequence (P61073 whole entry): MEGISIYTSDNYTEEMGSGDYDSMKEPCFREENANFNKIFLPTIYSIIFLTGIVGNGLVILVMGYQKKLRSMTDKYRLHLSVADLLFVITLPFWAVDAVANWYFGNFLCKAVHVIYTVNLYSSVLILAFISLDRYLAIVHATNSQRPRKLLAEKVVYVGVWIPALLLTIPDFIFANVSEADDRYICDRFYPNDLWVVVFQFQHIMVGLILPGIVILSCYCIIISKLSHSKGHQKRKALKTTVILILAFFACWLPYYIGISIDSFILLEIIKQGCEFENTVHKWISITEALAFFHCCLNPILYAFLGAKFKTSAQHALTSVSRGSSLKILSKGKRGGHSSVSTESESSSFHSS
CX3C chemokine receptor 1 (Homo sapiens), sequence (P49238 whole entry): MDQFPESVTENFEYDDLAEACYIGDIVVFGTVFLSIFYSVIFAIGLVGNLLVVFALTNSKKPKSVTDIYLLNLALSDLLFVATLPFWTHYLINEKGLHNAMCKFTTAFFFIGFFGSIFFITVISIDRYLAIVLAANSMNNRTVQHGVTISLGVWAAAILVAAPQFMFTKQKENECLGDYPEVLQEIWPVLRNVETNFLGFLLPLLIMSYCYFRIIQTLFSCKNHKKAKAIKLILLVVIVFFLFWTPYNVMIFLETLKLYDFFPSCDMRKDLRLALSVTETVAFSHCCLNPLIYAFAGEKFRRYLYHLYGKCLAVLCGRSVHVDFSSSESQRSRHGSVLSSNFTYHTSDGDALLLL
C-C chemokine receptor type 3 (Homo sapiens), sequence (P51677 whole entry): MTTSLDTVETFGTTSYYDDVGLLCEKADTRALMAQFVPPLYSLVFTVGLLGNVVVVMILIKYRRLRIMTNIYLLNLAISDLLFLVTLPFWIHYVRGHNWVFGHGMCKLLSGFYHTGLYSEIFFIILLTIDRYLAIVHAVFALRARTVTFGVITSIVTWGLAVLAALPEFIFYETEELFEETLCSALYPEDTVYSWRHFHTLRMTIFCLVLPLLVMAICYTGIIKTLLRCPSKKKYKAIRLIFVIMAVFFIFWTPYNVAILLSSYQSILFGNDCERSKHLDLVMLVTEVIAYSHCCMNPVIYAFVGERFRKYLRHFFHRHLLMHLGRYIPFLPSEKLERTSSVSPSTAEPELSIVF
C-C chemokine receptor type 10 (Homo sapiens), sequence (P46092 whole entry): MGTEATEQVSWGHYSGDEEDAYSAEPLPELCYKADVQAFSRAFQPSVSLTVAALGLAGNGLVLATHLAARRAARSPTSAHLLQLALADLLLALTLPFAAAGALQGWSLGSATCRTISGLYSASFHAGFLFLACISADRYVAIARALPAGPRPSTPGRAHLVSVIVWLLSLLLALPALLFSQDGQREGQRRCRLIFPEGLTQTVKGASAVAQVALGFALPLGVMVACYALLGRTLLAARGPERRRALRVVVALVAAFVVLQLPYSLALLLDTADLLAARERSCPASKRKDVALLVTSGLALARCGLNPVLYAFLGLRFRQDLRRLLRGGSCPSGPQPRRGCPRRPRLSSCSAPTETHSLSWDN
C-X-C chemokine receptor type 2 (Homo sapiens), sequence (P25025 whole entry): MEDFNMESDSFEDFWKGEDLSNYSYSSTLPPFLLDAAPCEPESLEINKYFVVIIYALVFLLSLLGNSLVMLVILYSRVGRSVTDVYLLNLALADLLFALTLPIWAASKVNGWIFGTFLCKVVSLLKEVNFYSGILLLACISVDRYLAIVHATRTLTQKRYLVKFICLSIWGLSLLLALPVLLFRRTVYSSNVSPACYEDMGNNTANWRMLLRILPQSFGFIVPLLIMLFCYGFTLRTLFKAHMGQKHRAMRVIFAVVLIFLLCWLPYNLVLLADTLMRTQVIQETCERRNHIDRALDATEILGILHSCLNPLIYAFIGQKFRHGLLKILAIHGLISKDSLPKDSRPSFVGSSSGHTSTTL

Broadly, the IC50 is the point on the concentration scale where inhibition reaches its midpoint. The term clearance denotes the volume of plasma or blood freed of the substance per unit of time. As usually defined, the bioavailability is dose-corrected exposure relative to a reference, in per cent. As to `C[C@H](c1ccc(Cl)cc1Cl)n1nc(C#N)c2ncc(N3CC([C@H]4CCCN(CCO)C4)C3)nc21`, the results for the IC50 (in data set [1]; on Cytochrome P450 2D6; on Cytochrome P450 3A4) were 0.022 µM, greater than 40 µM and greater than 40 µM, respectively. Further, the remaining at 1 h, 1 µM in data set [2] stood at 91%. For the same compound, the clearance in data set [3] was 47.6 mL/min/kg. Moreover, in data set [4], the bioavailability was 49%. For the same compound, the IC50 shift at CYP3A4 worked out at 1.2. Further, the result in data set [5], in data set [6], in data set [7], in data set [8], in data set [9] and in data set [10] was inactive. Further, the outcome in data set [11] and in [12] was inactive. In addition, the result in the data set on Panc02 was Active.
